{"source": "paper PMC6585766", "about": "(Clinical Pharmacology in Drug Development, 2018)", "key": {"[1]": {"conditions": "human, cited from earlier work"}, "Safety assessment": {"assay": "Safety assessment", "format": "in vivo, human", "conditions": "single oral 4-mg dose", "method_in_brief": "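Open-label, multicentre study in male subjects (healthy, mild, moderate or severe hepatic impairment) given a single oral 4-mg dose. Adverse events were recorded from consent through a follow-up telephone call 7 ± 1 days after dosing, plus any reported within 28 days. Physical exams, vital signs, 12-lead ECGs and clinical laboratory tests were also done. TEAEs were tabulated by system organ class and preferred term, each subject counted once per event.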"}, "[2]": {"conditions": "patients with relapsed and refractory multiple myeloma; cited from earlier work"}, "[3]": {"conditions": "cited from earlier work"}, "[4]": {"format": "in vivo, human", "conditions": "for AUC / AUC(0-inf) / Cmax / half-life / Tmax: human, plasma, po, 4 mg; for AUC / AUC(0-inf) / Cmax / Tmax / CL/F / AUC0‐t, Ratio (%) of Geometric Mean (Impaired vs Healthy) / AUC, Ratio (%) of Geometric Mean (Impaired vs Healthy) / Cmax, Ratio (%) of Geometric Mean (Impaired vs Healthy) / tmax, Median Difference (Impaired– Healthy): single oral 4-mg dose; for AUC(0-inf): AUC (time 0 extrapolated to infinity); for half-life: t1/2, single oral 4-mg dose; for AUC0‐t, Ratio (%) of Geometric Mean (Impaired vs Healthy) / AUC, Ratio (%) of Geometric Mean (Impaired vs Healthy) / Cmax, Ratio (%) of Geometric Mean (Impaired vs Healthy): ANOVA; for tmax, Median Difference (Impaired– Healthy): nonparametric method", "method_in_brief": "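Male subjects (8 per group: healthy, mild, moderate, severe hepatic impairment) received a single oral 4-mg dose. Water was withheld from 60 min pre-dose to 2 h post-dose, food until at least 4 h post-dose, and CYP1A2/CYP3A modulators from 14 days prior. Plasma was sampled pre-dose to 48 h and assayed by validated LC-MS/MS. Noncompartmental parameters used actual sampling times. ANOVA (group as fixed effect) gave geometric mean ratios with 90% CI versus matched healthy subjects.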"}, "[5]": {"conditions": "fed vs fasted; ref data on file; cited from earlier work"}, "[6]": {"conditions": "heavy smokers (approximately 25 cigarettes per day); ref data on file; cited from earlier work"}, "[7]": {"conditions": "administered during the period of organogenesis; no reference given; cited from earlier work"}, "[8]": {"conditions": "severe hepatic impairment group, 1 subject"}, "[9]": {"conditions": "group 1 healthy subjects, n = 8, arithmetic mean (SD)"}, "[10]": {"conditions": "group 2 severe hepatic impairment, n = 8, arithmetic mean (SD)"}, "[11]": {"conditions": "group 3 moderate hepatic impairment, n = 8, arithmetic mean (SD)"}, "[12]": {"conditions": "group 4 mild hepatic impairment, n = 8, arithmetic mean (SD)"}}, "note": "“Also recorded” adds a separate entry of the source. Like-named read-outs stand apart in the source and are kept apart here."}
{"compound": "Nc1cccc2c1C(=O)N(C1CCC(=O)NC1=O)C2=O", "note": "(centres unmarked) [Pomalidomide]", "values": [{"measurement": "clearance pathway: CYP–mediated hydroxylation with subsequent glucuronidation", "setting": "[1]", "result": "43 % of the dose"}, {"measurement": "unchanged pomalidomide in urine", "setting": "[1]", "result": "2.2 % of the dose"}, {"measurement": "total [14C]‐radioactivity recovered in feces", "setting": "[1]; oral", "result": 15.5, "unit": "%"}, {"measurement": "total [14C]‐radioactivity recovered in urine", "setting": "[1]; oral", "result": 72.8, "unit": "%"}, {"measurement": "recovery of total [14C]‐radioactivity", "setting": "[1]; oral, urine plus feces", "result": "approximately 88 % of the administered dose"}, {"measurement": "unchanged pomalidomide in feces", "setting": "[1]; samples collected during the 96‐hour postdose period", "result": "7.7 % of the dose"}, {"measurement": "clearance pathway: excretion of unchanged drug", "setting": "[1]; share of the dose", "result": 10, "unit": "%"}, {"measurement": "clearance pathway: glutarimide ring hydrolysis", "setting": "[1]; share of the dose", "result": 25, "unit": "%"}, {"measurement": "total number of TEAEs", "setting": "Safety assessment; all 32 subjects", "result": 8}, {"measurement": "clinically significant clinical laboratory, vital sign, or ECG results", "setting": "Safety assessment; all subjects", "result": "No subject had a clinical laboratory, vital sign, or ECG result that was considered clinically significant or reported as a TEAE"}, {"measurement": "deaths, SAEs, TEAEs leading to discontinuation", "setting": "Safety assessment; all subjects", "result": "No deaths, SAEs, or TEAEs leading to discontinuation were reported; also recorded: No deaths or other SAEs were reported and no subjects were discontinued; also recorded: no deaths and no subject discontinued due to a TEAE"}, {"measurement": "severity of TEAEs", "setting": "Safety assessment; all subjects", "result": "All TEAEs were mild in severity except for 1 subject in the moderate hepatic impairment group with the moderate TEAE of bronchitis"}, {"measurement": "TEAEs reported", "setting": "Safety assessment; healthy subjects", "result": "No TEAEs"}, {"measurement": "safety and tolerability", "setting": "Safety assessment; healthy subjects and subjects with severe, moderate, or mild hepatic impairment", "result": "safe and well tolerated"}, {"measurement": "subjects reporting at least 1 TEAE related to pomalidomide", "setting": "Safety assessment; mild hepatic impairment group, 2 subjects", "result": 25.0, "unit": "%"}, {"measurement": "subjects reporting TEAEs", "setting": "Safety assessment; mild hepatic impairment group, 4 subjects", "result": 50.0, "unit": "%"}, {"measurement": "subjects reporting TEAEs", "setting": "Safety assessment; moderate hepatic impairment group, 1 subject", "result": 12.5, "unit": "%"}, {"measurement": "subjects reporting at least 1 TEAE related to pomalidomide", "setting": "Safety assessment; overall, 3 subjects (diarrhea, nausea, headache, flushing)", "result": 9.4, "unit": "%"}, {"measurement": "subjects reporting TEAEs", "setting": "Safety assessment; overall, 6 of 32 subjects", "result": 18.8, "unit": "%"}, {"measurement": "subjects reporting TEAEs", "setting": "Safety assessment; [8]", "result": 12.5, "unit": "%"}, {"measurement": "subjects reporting at least 1 TEAE related to pomalidomide", "setting": "Safety assessment; [8]", "result": 12.5, "unit": "%"}, {"measurement": "nonrenal routes as share of pomalidomide total body clearance", "setting": "[2]", "result": "approximately 70%"}, {"measurement": "effect on exposure of pomalidomide", "setting": "[3]; co‐administration of a strong CYP1A2 inhibitor in the presence of a strong CYP3A inhibitor", "result": "approximately doubled"}, {"measurement": "effect on exposure to pomalidomide", "setting": "[3]; co‐administration of a strong CYP3A inhibitor or inducer or a P‐glycoprotein inhibitor", "result": "no clinically relevant effect"}, {"measurement": "AUC", "setting": "[4]; AUC0‐t, Geometric Mean, healthy, N = 8", "result": 481, "unit": "ng·h/mL"}, {"measurement": "AUC", "setting": "[4]; AUC0‐t, Geometric Mean, mild hepatic impairment, N = 8", "result": 693, "unit": "ng·h/mL"}, {"measurement": "AUC", "setting": "[4]; AUC0‐t, Geometric Mean, moderate hepatic impairment, N = 8", "result": 725, "unit": "ng·h/mL"}, {"measurement": "AUC", "setting": "[4]; AUC0‐t, Geometric Mean, severe hepatic impairment, N = 8", "result": 762, "unit": "ng·h/mL"}, {"measurement": "AUC", "setting": "[4]; AUC0‐t, group 1 healthy subjects, n = 8, arithmetic mean (SD)", "result": 493, "unit": "ng·h/mL"}, {"measurement": "AUC", "setting": "[4]; AUC0‐t, group 2 severe hepatic impairment, n = 8, arithmetic mean (SD)", "result": 822, "unit": "ng·h/mL"}, {"measurement": "AUC", "setting": "[4]; AUC0‐t, group 3 moderate hepatic impairment, n = 8, arithmetic mean (SD)", "result": 764, "unit": "ng·h/mL"}, {"measurement": "AUC", "setting": "[4]; AUC0‐t, group 4 mild hepatic impairment, n = 8, arithmetic mean (SD)", "result": 728, "unit": "ng·h/mL"}, {"measurement": "AUC(0-inf)", "setting": "[4]; [9]", "result": 498, "unit": "ng·h/mL"}, {"measurement": "AUC(0-inf)", "setting": "[4]; [10]", "result": 908, "unit": "ng·h/mL"}, {"measurement": "AUC(0-inf)", "setting": "[4]; [11]", "result": 810, "unit": "ng·h/mL"}, {"measurement": "AUC(0-inf)", "setting": "[4]; [12]", "result": 787, "unit": "ng·h/mL"}, {"measurement": "AUC", "setting": "[4]; AUC, Geometric Mean, healthy, N = 8", "result": 486, "unit": "ng·h/mL"}, {"measurement": "AUC", "setting": "[4]; AUC, Geometric Mean, mild hepatic impairment, N = 8", "result": 734, "unit": "ng·h/mL"}, {"measurement": "AUC", "setting": "[4]; AUC, Geometric Mean, moderate hepatic impairment, N = 8", "result": 764, "unit": "ng·h/mL"}, {"measurement": "AUC", "setting": "[4]; AUC, Geometric Mean, severe hepatic impairment, N = 8", "result": 833, "unit": "ng·h/mL"}, {"measurement": "Cmax", "setting": "[4]; Geometric Mean, healthy, N = 8", "result": 59.2, "unit": "ng/mL"}, {"measurement": "Cmax", "setting": "[4]; Geometric Mean, mild hepatic impairment, N = 8", "result": 55.8, "unit": "ng/mL"}, {"measurement": "Cmax", "setting": "[4]; Geometric Mean, moderate hepatic impairment, N = 8", "result": 56.2, "unit": "ng/mL"}, {"measurement": "Cmax", "setting": "[4]; Geometric Mean, severe hepatic impairment, N = 8", "result": 44.9, "unit": "ng/mL"}, {"measurement": "Cmax", "setting": "[4]; [10]", "result": 49.1, "unit": "ng/mL"}, {"measurement": "Cmax", "setting": "[4]; [12]", "result": 56.2, "unit": "ng/mL"}, {"measurement": "half-life", "setting": "[4]; [10]", "result": 762, "unit": "min"}, {"measurement": "half-life", "setting": "[4]; [11]", "result": 606, "unit": "min"}, {"measurement": "half-life", "setting": "[4]; [12]", "result": 618, "unit": "min"}, {"measurement": "Tmax", "setting": "[4]; Geometric Mean, healthy, N = 8, Table 4", "result": 1.5, "unit": "h"}, {"measurement": "Tmax", "setting": "[4]; Geometric Mean, mild hepatic impairment, N = 8, Table 4", "result": 2.25, "unit": "h"}, {"measurement": "Tmax", "setting": "[4]; Geometric Mean, moderate hepatic impairment, N = 8, Table 4", "result": 2.38, "unit": "h"}, {"measurement": "Tmax", "setting": "[4]; Geometric Mean, severe hepatic impairment, N = 8, Table 4", "result": 2.5, "unit": "h"}, {"measurement": "Tmax", "setting": "[4]; group 1 healthy subjects, n = 8, median (min, max)", "result": 1.5, "unit": "h"}, {"measurement": "Tmax", "setting": "[4]; group 2 severe hepatic impairment, n = 8, median (min, max)", "result": 2.5, "unit": "h"}, {"measurement": "Tmax", "setting": "[4]; group 3 moderate hepatic impairment, n = 8, median (min, max)", "result": 2.25, "unit": "h"}, {"measurement": "Tmax", "setting": "[4]; group 4 mild hepatic impairment, n = 8, median (min, max)", "result": 2, "unit": "h"}, {"measurement": "increase of pomalidomide exposure", "setting": "[4]; mild hepatic impairment vs healthy", "result": "approximately 50%"}, {"measurement": "increase of pomalidomide exposure", "setting": "[4]; moderate hepatic impairment vs healthy", "result": "approximately 60%"}, {"measurement": "increase of pomalidomide exposure", "setting": "[4]; severe hepatic impairment vs healthy", "result": "approximately 70%"}, {"measurement": "CL/F", "setting": "[4]; [9]", "result": "8.4 (1.9) L/h"}, {"measurement": "CL/F", "setting": "[4]; [10]", "result": "5.4 (3.3) L/h"}, {"measurement": "CL/F", "setting": "[4]; [11]", "result": "5.6 (2.6) L/h"}, {"measurement": "CL/F", "setting": "[4]; [12]", "result": "5.8 (2.2) L/h"}, {"measurement": "AUC0‐t, Ratio (%) of Geometric Mean (Impaired vs Healthy)", "setting": "[4]; mild vs healthy", "result": 143.9, "unit": "%"}, {"measurement": "AUC, Ratio (%) of Geometric Mean (Impaired vs Healthy)", "setting": "[4]; mild vs healthy", "result": 151.2, "unit": "%"}, {"measurement": "Cmax, Ratio (%) of Geometric Mean (Impaired vs Healthy)", "setting": "[4]; mild vs healthy", "result": 94.2, "unit": "%"}, {"measurement": "tmax, Median Difference (Impaired– Healthy)", "setting": "[4]; mild vs healthy", "result": 1.0, "unit": "h"}, {"measurement": "AUC0‐t, Ratio (%) of Geometric Mean (Impaired vs Healthy)", "setting": "[4]; moderate vs healthy", "result": 150.6, "unit": "%"}, {"measurement": "AUC, Ratio (%) of Geometric Mean (Impaired vs Healthy)", "setting": "[4]; moderate vs healthy", "result": 157.5, "unit": "%"}, {"measurement": "Cmax, Ratio (%) of Geometric Mean (Impaired vs Healthy)", "setting": "[4]; moderate vs healthy", "result": 94.8, "unit": "%"}, {"measurement": "tmax, Median Difference (Impaired– Healthy)", "setting": "[4]; moderate vs healthy", "result": 1.0, "unit": "h"}, {"measurement": "AUC0‐t, Ratio (%) of Geometric Mean (Impaired vs Healthy)", "setting": "[4]; severe vs healthy", "result": 158.4, "unit": "%"}, {"measurement": "AUC, Ratio (%) of Geometric Mean (Impaired vs Healthy)", "setting": "[4]; severe vs healthy", "result": 171.5, "unit": "%"}, {"measurement": "Cmax, Ratio (%) of Geometric Mean (Impaired vs Healthy)", "setting": "[4]; severe vs healthy", "result": 75.8, "unit": "%"}, {"measurement": "tmax, Median Difference (Impaired– Healthy)", "setting": "[4]; severe vs healthy", "result": 0.75, "unit": "h"}, {"measurement": "decrease of AUC by food", "setting": "[5]", "result": 8, "unit": "%"}, {"measurement": "AUC lower in heavy smokers than in nonsmokers", "setting": "[6]", "result": 30, "unit": "%"}, {"measurement": "Cmax higher in heavy smokers than in nonsmokers", "setting": "[6]", "result": 14.4, "unit": "%"}, {"measurement": "teratogenicity", "setting": "[7]", "result": "teratogenic"}]}
